For assay [1], the target named is T1, B2 bradykinin receptor (Homo sapiens, UniProt P30411).
T1 sequence (P30411 whole entry): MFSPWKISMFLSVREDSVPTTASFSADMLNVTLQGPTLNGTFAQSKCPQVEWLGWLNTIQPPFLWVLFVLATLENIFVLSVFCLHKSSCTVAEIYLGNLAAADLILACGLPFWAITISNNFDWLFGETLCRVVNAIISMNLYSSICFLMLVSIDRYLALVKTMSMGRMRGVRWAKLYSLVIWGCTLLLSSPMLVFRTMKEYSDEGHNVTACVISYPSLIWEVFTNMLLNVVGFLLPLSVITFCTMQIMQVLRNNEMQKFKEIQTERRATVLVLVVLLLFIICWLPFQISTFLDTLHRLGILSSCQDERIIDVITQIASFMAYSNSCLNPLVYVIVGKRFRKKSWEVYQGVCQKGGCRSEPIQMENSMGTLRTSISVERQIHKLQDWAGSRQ
The experiment in a line: Displacement of [3H]BK from human B2 receptor transfected in CHO cells. The assay is classed as cell-based. An outline of the steps: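 Membranes from stably transfected CHO cells (100-150 µg/mL) incubated 60 min at room temperature with [³H]BK at 0.1-0.2 nM in TES buffer pH 7.4 with 1,10-phenanthroline, bacitracin and BSA, 1% DMSO final. Competitor 1 pM-10 µM; nonspecific binding with 1 µM BK. Filtration, scintillation counting; IC50 converted to pKi by Cheng-Prusoff.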
For orientation: In a radioligand displacement assay an active substance lowers the binding of a labelled ligand.

Assay [2] has as its target T1, B2 bradykinin receptor. The assay can be described thus: Activity at human B2 receptor transfected in CHO cells assessed as ability to antagonize BK-induced inositol-phosphate accumulation. Particulars: read-out: pA2 (converted). The assay is classed as functional, cell-based. An outline of the steps: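 Stably transfected CHO cells (1.8 × 10⁵/well) grown overnight at 37 °C, then labeled 24 h with [³H]myo-inositol (1 µCi/well). Antagonist preincubation 20 min at a nanomolar concentration, then BK 1 × 10^-11 to 1 × 10^-5 M for 40 min at 37 °C in LiCl-containing buffer, pH 7.4. IP1 radioactivity by liquid scintillation; pA₂ from EC50 concentration-ratios of sigmoidal fits.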

Assay [3] relates to Cavia porcellus. The assay can be described thus: Inhibition of BK-induced bronchoconstriction in guinea pig intratracheally administered at 300 nmol/kg for 210 min. The assay is classed as functional. Particulars: inhaled or nasal, 3.5 h. An outline of the steps: (§1)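 Anesthetized guinea pigs given compound intratracheally at 300 nmol/kg. BK-induced bronchoconstriction and BK-induced hypotension followed over time after dosing.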

Assay [4] has as its system Cavia porcellus. The experiment in a line: Reduction in hypotensive effect in guinea pig intratracheally administered at 300 nmol/kg for 60 min. It counts as functional. More on the design: scale not given: the % may be the effect or the level left. An outline of the steps:
as §1

A word on the Ki: it is the dissociation constant of the complex between target and ligand, obtained from inhibition or displacement. What is called inhibition in vivo is the share of the control response that was lost under treatment.

`Cc1ccc2cccc(OCc3c(Cl)ccc(S(=O)(=O)NC(C)(C)C(=O)N4CCN(C(=N)NCCCCCCN)CC4)c3Cl)c2n1` had an inhibitory constant (Ki) in assay [1] of 1 nM. Besides, the Kb in assay [2] is 7.94 nM.
The corresponding values for `Cc1ccc2cccc(OCc3c(Cl)ccc(S(=O)(=O)NC(C)(C)C(=O)N4CCN(CCCCCCN)CC4)c3Cl)c2n1` are 2.51 nM and 20 nM.
The corresponding values for `Cc1ccc2cccc(OCc3c(Cl)ccc(S(=O)(=O)NC(C)(C)C(=O)N4CCN(C(=N)NCCCN)CC4)c3Cl)c2n1` are 1.58 nM and 11 nM.
For `Cc1ccc2cccc(OCc3c(Cl)ccc(S(=O)(=O)NC(C)(C)C(=O)N4CCN(CCCCCCN=C(N)N)CC4)c3Cl)c2n1`, in assay [1], the inhibition constant (Ki) was 1.58 nM. In addition, the Kb in assay [2] is 7.94 nM.
The compound `Cc1ccc2cccc(OCc3c(Cl)ccc(S(=O)(=O)NC(C)(C)C(=O)N4CCN(C(=O)CN5CCNCC5)CC4)c3Cl)c2n1` had a Ki in assay [1] of 3.98 nM. For the same compound, the Kb in assay [2] is 25.1 nM.
`Cc1ccc2cccc(OCc3c(Cl)ccc(S(=O)(=O)NC(C)(C)C(=O)N4CCN(CCN=C(N)N)CC4)c3Cl)c2n1` showed a Ki in assay [1] of 10 nM. Also, in assay [2], the Kb was 39.8 nM.
With `Cc1ccc2cccc(OCc3c(Cl)ccc(S(=O)(=O)NC(C)(C)C(=O)N4CCN(C(=N)N)CC4)c3Cl)c2n1`, in assay [1], affinity was put at a Ki of 3.98 nM. Moreover, the Kb in assay [2] was 39.8 nM.
The corresponding values for `Cc1cc(C)c2cccc(OCc3c(Cl)ccc(S(=O)(=O)NC(C)(C)C(=O)N4CCN(C(=N)NCCCN)CC4)c3Cl)c2n1` are 1 nM and 2.51 nM.
For `Cc1cc(C)c2cccc(OCc3c(Cl)ccc(S(=O)(=O)NC(C)(C)C(=O)N4CCN(C(=O)[C@@H](N)CCCN(C)C)CC4)c3Cl)c2n1`, the inhibition in vivo at 0.3 µmol/kg in assay [3] came to 80%. Besides, the Activity in assay [4] came out at 30%. In assay [1], this compound had a Ki of 0.398 nM. For the same compound, the Kb in assay [2] was 0.794 nM.

Values taken from ChEMBL document CHEMBL1148641, “Design and synthesis of novel sulfonamide-containing bradykinin hB2 receptor antagonists. 1. Synthesis and SAR of alpha,alpha-dimethylglycine sulfonamides” (J Med Chem, 2006).
